High-throughput results: PubChem, several laboratories
Rows were chosen to be rich in hits. Some 3.1% of all compounds tested hit in one or more screens of this group.
ADAM10 inh – human ADAM10 inhibitors, primary screen, biochemical, QFRET, HTS | Disintegrin and metalloproteinase domain-containing protein 10 (Homo sapiens), O14672 | recombinant ADAM10, EDANS/DABCYL FRET peptide cleavage, 3 h | inhibition, % at 7 µM | 370,000 tested, 0.62% active | AID 720582, 2013;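 active = inhibition above a per-campaign cutoff equal to the mean of compounds falling between control-based bounds plus 3 SD, cut at about 20% in these data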;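 note: 0% = DMSO wells while the 100% control is not disclosed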
MPTP inh – mitochondrial permeability transition pore inhibitors, primary screen, biochemical, isolated mouse mitochondria, absorbance; Ca2+ swelling absorbance, 30 min; inhibition, % at 10 µM; 360,000 tested, 1.4% active; AID 602449, 2012;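 active = inhibition of 50% or more, scaled per plate between neutral and stimulator controls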;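 note: 0% = DMSO wells given calcium and 100% = 1 mM EGTA wells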
V-ATPase pHluor – regulators of yeast V-ATPase proton pumping, primary screen, pHLuorin cytosolic pH fluorescence. S. cerevisiae. response, % at 10 µM. 350,000 tested, 0.37% active. AID 504577, 2011; in the data active = response mostly above about 7.3%, no sharp cut-off; inactive = mostly below about 5.4%; note: actives read high
aDG glyco act – activators of alpha-DG glycosylation, primary screen, uHTS, Pro5-aDG cells, AlphaScreen. activation, % at 10 µM. 360,000 tested, 0.22% active. alpha-DG glycosylation AlphaScreen (IIH6); 0% Pro5, 100% B10-LARGE cell signal;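 active = activation of at least 8% versus controls, or a plate z-score of at least 8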;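 note: Pro5 are CHO cells carrying HIG-tagged alpha-DG that lacks glycosylation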
ADAM17 inh – ADAM17 inhibitors, primary screen, biochemical, QFRET | Disintegrin and metalloproteinase domain-containing protein 17 (Homo sapiens), P78536 | recombinant ADAM17, EDANS/DABCYL FRET peptide cleavage | inhibition, % at 6.95 µM | 370,000 tested, 0.83% active;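 active = inhibition above the mean of compounds lying between control limits plus 3 SD, set per campaign, cut at about 8.5% in these data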;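 note: 0% = DMSO-only wells as the low control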
Target sequence (P78536 215-824 limits assumed): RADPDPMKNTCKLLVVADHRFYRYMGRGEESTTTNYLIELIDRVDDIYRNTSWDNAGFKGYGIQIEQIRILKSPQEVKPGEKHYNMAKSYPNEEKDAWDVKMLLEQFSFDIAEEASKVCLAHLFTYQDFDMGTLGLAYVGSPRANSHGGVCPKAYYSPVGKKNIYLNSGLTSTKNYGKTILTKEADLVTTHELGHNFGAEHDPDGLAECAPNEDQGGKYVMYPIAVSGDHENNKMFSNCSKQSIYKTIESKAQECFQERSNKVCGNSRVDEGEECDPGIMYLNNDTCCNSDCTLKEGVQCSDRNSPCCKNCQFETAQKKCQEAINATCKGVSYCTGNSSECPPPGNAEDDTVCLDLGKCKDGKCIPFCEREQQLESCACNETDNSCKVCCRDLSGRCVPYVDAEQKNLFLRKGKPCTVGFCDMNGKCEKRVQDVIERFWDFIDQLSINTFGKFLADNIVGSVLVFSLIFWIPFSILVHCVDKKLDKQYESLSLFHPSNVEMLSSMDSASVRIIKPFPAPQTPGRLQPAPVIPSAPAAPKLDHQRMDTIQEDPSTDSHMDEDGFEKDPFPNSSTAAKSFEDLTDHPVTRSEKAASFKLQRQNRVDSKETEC
Lipid droplet – inhibitors of hepatocyte lipid droplet formation, primary screen, imaging, high-throughput imaging, BODIPY stain. inhibition, % at 6.5 µM. AML12 mouse hepatocytes, oleate lipid droplets. AID 1656, 2009. 240,000 tested, 0.4% active;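 active = lipid droplet intensity inhibited by at least 50%, with more than 500 cells counted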
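Technique: fluorescence imaging, 20x objective, two fields per well / Assay system: AML12 hepatocytes (mouse) / Measure: % inhibition of lipid droplet signal / Doses: 6.5 µM single-point dosing / Incubation: overnight exposure / Reagent: 100 µM oleic acid challenge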
ADAM10 ctr – ADAM10 inhibitors, counter-screen for ADAM17 exosite inhibitor project, biochemical, FRET, human ADAM10; inhibition, % at 6.95 µM; shares compounds with ADAM17 inh; AID 743256, 2014; recombinant ADAM10, EDANS/DABCYL FRET peptide cleavage, 3 h; 2,900 tested, 47% active;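 active = mean inhibition over the triplicate runs exceeds the activity threshold set in the earlier primary screen, cut at about 20% in these data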;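 note: 0% = DMSO wells and 100% = marimastat wells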
ADAM17 confirm – ADAM17 inhibitors, hit retest, confirmation, biochemical, QFRET peptide cleavage | recombinant ADAM17, EDANS/DABCYL QFRET peptide cleavage | inhibition, % at 6.95 µM | 2,900 tested, 65% active | AID 743257, 2014 | shares compounds with ADAM17 inh;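 active = mean inhibition across replicates above the hit cutoff set in the primary screen, cut at about 8.5% in these data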;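 note: 0% = DMSO wells and 100% = marimastat wells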
* marks the source's active call; other numbers are inactive results; · = no result given; ! = repeats disagree.

SMILES	ADAM10 inh	MPTP inh	V-ATPase pHluor	aDG glyco act	ADAM17 inh	Lipid droplet	ADAM10 ctr	ADAM17 confirm
CN(Cc1ccccc1)S(=O)(=O)c1ccc(NC(=O)C2CCCO2)cc1 (stereo unspecified)	-0.1	-0.4	1.2	-0.1	8.9*	·	-5.3	-1.4
CCC[C@H]1[C@@H](NC(=O)/C=C/c2ccccc2)CC[C@@]23CCCN2C(=O)CCC[C@@H]13	-7.5	·	·	·	-3.4	·	·	·
CCCCCCCCN1C(=O)[C@@H](CC(=O)NCCc2ccccc2OC)C[C@@]2(C(=O)OC)C1=C[C@H](C(C)C)O[C@@H]2C1CC1	6.0	·	·	·	-1.0	·	·	·
C=C1CC2(CC(c3ccccc3)OC(c3ccccc3)C2)OC1=O (stereo unspecified)	15.1	1.1	-3.0	-0.1	9.6*	·	-8.5	-1.2
O=C(Cn1nnc(-c2ccc(N3CCOCC3)cc2)n1)c1ccccc1	-2.7	·	·	·	6.5	·	·	·
CC(C)(C)OC(=O)NCc1ccccc1/C=C/S(=O)(=O)NCc1ccc(F)cc1	10.1	·	·	·	8.5	·	·	·
Cc1ccc(-c2nnc(SCC(=O)NNC(=S)Nc3ccccc3)n2C2CCCCC2)cc1	3.7	·	·	·	-0.2	·	·	·
CCCc1cc(-c2[nH]ncc2-c2ccc3c(c2)OCCCO3)c(O)cc1OC	18.3	·	·	·	10.1*	-13.2	27.7*	12.5*
Cc1ccc(C=NNC(=O)CSc2nc3sc4c(c3c(=O)n2-c2ccccc2)CCCC4)s1	-2.4	·	·	·	-0.7	·	·	·
COc1ccc([C@H]2C[C@H](n3cc(COC(=O)c4ccccc4)nn3)[C@@H](O)CN2Cc2cccs2)cc1	10.8	0.3	1.0	0.3	12.1*	·	31.6*	14.1*
Cc1cc(/C=C2\SC(=S)N(Cc3ccco3)C2=O)c(C)n1-c1cccnc1	7.8	6.9	-9.9	-0.6	-1.2	·	·	·
CC(C)CNC(=S)NC1CC2CCCC(C1)N2Cc1cccs1 (stereo unspecified)	8.2	-0.6	-3.9	0.1	12.2*	·	11.0	7.3
CC1CCC(NC(=O)C(NS(=O)(=O)c2cccc3nsnc23)C(C)C)CC1 (stereo unspecified)	0.6	-1.0	-0.8	1.0	13.5*	4.5	5.0	7.0
COc1cccc(Oc2ccc(S(=O)(=O)N3CCCC3)cc2[N+](=O)[O-])c1	17.8	0.7	-0.6	0.0	8.7*	-5.4	13.1	3.0
COc1ccc(NC(=O)Cn2nnc(-c3ccccc3N)n2)cc1OC	0.8	-1.3	2.1	0.1	-0.9	7.5	·	·
CC(C)Oc1ccc(C(=O)Nc2ccc(Cl)c(S(=O)(=O)Nc3ccc(Cl)cc3)c2)cc1	17.8	41.0	0.2	1.4	10.0*	-20.9	26.2*	16.1*
COC(=O)c1cc(-c2cc3ccccc3s2)c(=O)n2c1CCC2	-190.9	·	·	·	-52.2	·	·	·
NNc1nnc2c3cc(F)ccc3n(CCc3ccccc3)c2n1	10.6	0.7	12.5	0.1	11.9*	-19.9	-5.1	1.0
CCC(Oc1ccc2c(=O)c(-c3ccccc3OC)coc2c1)C(=O)OCc1ccccc1 (stereo unspecified)	17.2	8.0	1.0	0.0	11.0*	-4.6	27.2*	12.5*
Cc1nnc2n(-c3ccccc3)c(=O)c3c4c(sc3n12)COC(C(C)C)C4 (stereo unspecified)	-13.6	-5.9	0.4	1.4	-0.2	-3.1	·	·
CC(=O)Nc1ccc(Sc2ncnc3scc(-c4ccccc4)c23)cc1	7.1	0.2	-3.6	0.2	10.4*	0.7	13.8	10.0*
Cc1cn([C@@H](CCCCNC(=O)OC(C)(C)C)C(=O)NCCCCCCCCCCC(=O)N2CCN(C(=O)OC(C)(C)C)CC2)nn1	·	9.6	-1.5	3.7	·	·	·	·
COc1ccc(/C=c2\s/c(=C/C(=O)c3ccc(C)cc3)[nH]c2=O)c(OC)c1	-3.0	2.8	-8.2	-0.4	-0.5	33.1	·	·
CC1CCN(C2(O)C(=O)Nc3ccc([N+](=O)[O-])cc32)CC1 (stereo unspecified)	17.2	1.1	-0.6	0.0	10.6*	·	12.0	7.9
O=C(Nc1ccccc1)c1cc(C2CCCCN2S(=O)(=O)c2ccccc2)on1 (stereo unspecified)	15.2	0.5	·	0.1	11.6*	·	12.6	8.2
SMILES	ADAM10 inh	MPTP inh	V-ATPase pHluor	aDG glyco act	ADAM17 inh	Lipid droplet	ADAM10 ctr	ADAM17 confirm
CCC(=O)Nc1ccc2c(c1)C(=O)N(C)[C@@H]1CC[C@@H](CC(=O)NCCN3CCCCC3)O[C@H]1CO2	-15.7	·	·	·	-8.8	·	·	·
C=CC[C@@H](CC(=O)N[C@H](CO)Cc1ccccc1)C(=O)N[C@H](COC(=O)[C@@H](CC=C)Cc1ccc(F)cc1)C(C)(C)C	16.1	0.5	1.2	0.7	8.7*	·	33.6*	19.2*
Cc1cc(C)c(OCC(=O)NCC2COc3ccccc3O2)c(C)c1 (stereo unspecified)	11.0	-0.4	-1.0	0.2	14.6*	·	9.4	5.0
O=S(=O)(c1ccccc1)N1CCC(n2cnc3ccccc32)CC1	15.0	-0.4	2.1	0.2	9.7*	7.3	-2.5	-0.7
O=C(OCC#CCSc1nnc(-c2cccc3ccccc23)o1)c1cccc(C(F)(F)F)c1	-5.5	·	·	·	-4.2	·	·	·
CCCNc1ncnc2onc(C)c12	5.4	0.1	5.3	0.2	9.8*	21.0	10.7	8.6
O=C(Nc1nc(-c2ccccc2)cs1)C1COc2ccccc2O1 (stereo unspecified)	12.4	1.4	-1.6	2.7	14.4*	9.6	43.7*	14.2*
Cc1cc(N2CCCN(C)CC2)n2nc(C)nc2n1	-3.4	·	·	·	-3.9	·	·	·
N#Cc1c(-c2ccccc2)c(-c2ccccc2)nn(CC(=O)NNC(=O)Nc2ccc(Cl)cc2)c1=O	14.8	3.0	0.2	0.3	14.1*	-0.7	23.1*	19.4*
NC(CSC1(c2cccc3ccccc23)c2ccccc2-c2ccccc21)C(=O)O (stereo unspecified)	-7.1	-0.3	1.2	0.7	10.1*	·	12.6	10.2*
O=C1NCCN1CCNc1nc(NCC2CC2)nc2cc(-c3ccccc3)sc12	-93.9	-1.1	·	3.6	-34.4	·	·	·
